Test results published in ChEMBL document CHEMBL4689842, “EUbOPEN Chemogenomics Library wave 1” (2021).

Tested on: HEK-293T
Experiment: Multiplex assay against HEK293T;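 as to Population Tubulin-Different-Phenotype (%): share of the cells with healthy nuclei that show this phenotype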
Assay type: toxicity, cell-based
Settings: human
In short: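 With compound added, live cells were imaged on a CQ1 microscope at 37°C and 5% CO2; staining with Hoechst33342, BioTracker Green Microtubule Cytoskeleton Dye, MitoTracker Red and Annexin V Alexa Fluor 680 had been done at seeding. The CellPathfinder machine-learning gating scheme split cells into Hoechst high-intensity objects or normal cells, normal cells into healthy, pyknosed or fragmented nuclei, and pyknosed cells into mitotic or apoptotic. The tubulin, mitochondrial-mass and membrane-permeability phenotypes are per cents of healthy-nucleus cells.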

[1] = 12 h, 1 µM, compound concentration 1 uM, replicate 1
[2] = 12 h, 1 µM, compound concentration 1 uM, replicate 2
[3] = 12 h, 10 µM, compound concentration 10 uM, replicate 1
[4] = 12 h, 10 µM, compound concentration 10 uM, replicate 2
[5] = 24 h, 1 µM, compound concentration 1 uM, replicate 1
[6] = 24 h, 1 µM, compound concentration 1 uM, replicate 2
[7] = 24 h, 10 µM, compound concentration 10 uM, replicate 1
[8] = 24 h, 10 µM, compound concentration 10 uM, replicate 2

**Q.** Which results are given for Cc1nc(-c2cn3c(n2)-c2ccc(-c4cnn(C(C)(C)C(N)=O)c4)cc2OCC3)n(C(C)C)n1 [TASELISIB]?
**A.** Population Apoptotic (%) [1]: 21%; Population Fragmented Nuclei (%) [1]: 14%; Population Healthy Nuclei (%) [1]: 44%; Population Hoechst High Intensity Objects (%) [1]: 22%; Population Membrane Permeable-Phenotype (%) [1]: 4%; Population Mitochondria Different-Phenotype (%) [1]: 12%; Population Mitotic Cells (%) [1]: 78%; Population Normal (%) [1]: 77%; Population Pyknosed Nuclei (%) [1]: 41%; Population Tubulin-Different-Phenotype (%) [1]: 9%; Total Cell Count [1]: 548; Population Apoptotic (%) [2]: 17%; Population Fragmented Nuclei (%) [2]: 2%; Population Healthy Nuclei (%) [2]: 80%; Population Hoechst High Intensity Objects (%) [2]: 7%; Population Membrane Permeable-Phenotype (%) [2]: 0%; Population Mitochondria Different-Phenotype (%) [2]: 28%; Population Mitotic Cells (%) [2]: 82%; Population Normal (%) [2]: 92%; Population Pyknosed Nuclei (%) [2]: 16%; Population Tubulin-Different-Phenotype (%) [2]: 13%; Total Cell Count [2]: 803; Population Apoptotic (%) [3]: 17%; Population Fragmented Nuclei (%) [3]: 17%; Population Healthy Nuclei (%) [3]: 49%; Population Hoechst High Intensity Objects (%) [3]: 12%; Population Membrane Permeable-Phenotype (%) [3]: 3%; Population Mitochondria Different-Phenotype (%) [3]: 8%; Population Mitotic Cells (%) [3]: 82%; Population Normal (%) [3]: 87%; Population Pyknosed Nuclei (%) [3]: 32%; Population Tubulin-Different-Phenotype (%) [3]: 6%; Total Cell Count [3]: 507; Population Apoptotic (%) [4]: 11%; Population Fragmented Nuclei (%) [4]: 8%; Population Healthy Nuclei (%) [4]: 86%; Population Hoechst High Intensity Objects (%) [4]: 3%; Population Membrane Permeable-Phenotype (%) [4]: 1%; Population Mitochondria Different-Phenotype (%) [4]: 11%; Population Mitotic Cells (%) [4]: 88%; Population Normal (%) [4]: 96%; Population Pyknosed Nuclei (%) [4]: 4%; Population Tubulin-Different-Phenotype (%) [4]: 10%; Total Cell Count [4]: 1692; Population Apoptotic (%) [5]: 24%; Population Fragmented Nuclei (%) [5]: 16%; Population Healthy Nuclei (%) [5]: 53%; Population Hoechst High Intensity Objects (%) [5]: 17%; Population Membrane Permeable-Phenotype (%) [5]: 3%; Population Mitochondria Different-Phenotype (%) [5]: 15%; Population Mitotic Cells (%) [5]: 75%; Population Normal (%) [5]: 82%; Population Pyknosed Nuclei (%) [5]: 30%; Population Tubulin-Different-Phenotype (%) [5]: 18%; Total Cell Count [5]: 507; Population Apoptotic (%) [6]: 20%; Population Fragmented Nuclei (%) [6]: 4%; Population Healthy Nuclei (%) [6]: 84%; Population Hoechst High Intensity Objects (%) [6]: 10%; Population Membrane Permeable-Phenotype (%) [6]: 1%; Population Mitochondria Different-Phenotype (%) [6]: 20%; Population Mitotic Cells (%) [6]: 79%; Population Normal (%) [6]: 89%; Population Pyknosed Nuclei (%) [6]: 11%; Population Tubulin-Different-Phenotype (%) [6]: 39%; Total Cell Count [6]: 810; Population Apoptotic (%) [7]: 27%; Population Fragmented Nuclei (%) [7]: 13%; Population Healthy Nuclei (%) [7]: 66%; Population Hoechst High Intensity Objects (%) [7]: 8%; Population Membrane Permeable-Phenotype (%) [7]: 12%; Population Mitochondria Different-Phenotype (%) [7]: 5%; Population Mitotic Cells (%) [7]: 72%; Population Normal (%) [7]: 91%; Population Pyknosed Nuclei (%) [7]: 19%; Population Tubulin-Different-Phenotype (%) [7]: 11%; Total Cell Count [7]: 535; Population Apoptotic (%) [8]: 3%; Population Fragmented Nuclei (%) [8]: 24%; Population Healthy Nuclei (%) [8]: 73%; Population Hoechst High Intensity Objects (%) [8]: 4%; Population Membrane Permeable-Phenotype (%) [8]: 7%; Population Mitochondria Different-Phenotype (%) [8]: 2%; Population Mitotic Cells (%) [8]: 96%; Population Normal (%) [8]: 95%; Population Pyknosed Nuclei (%) [8]: 1%; Population Tubulin-Different-Phenotype (%) [8]: 12%; Total Cell Count [8]: 2851
